In paper PMC7927141 (Molecular Pharmaceutics, 2021):
Where two headings read alike, the source gives them in different places.

Assays:
[1] = system: different types of cancer cell lines; settings: cited from earlier work
Sk-ChA-1 cells = test: In vitro cytotoxicity, SRB total protein assay, Sk-ChA-1; format: cell-based; settings: Homo sapiens
Procedure, shortened: (§1)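 Cells grown in RPMI 1640 with 10% FBS, penicillin/streptomycin and 2 mM L-glutamine at 37 °C, 5% CO2. Seeded at 5 × 10^4 cells/well and cultured 24 h. Then exposed 24, 48 or 72 h to free test compound (DMSO, 0.4% v/v final) or micelle-loaded test compound in HBS, 0–200 μM; HBS controls. After PBS wash, SRB total protein read at 564 nm, normalized to control. IC50 from sigmoidal variable-slope nonlinear regression.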

TFK-1 cells = test: In vitro cytotoxicity, SRB total protein assay, TFK-1; format: cell-based; settings: Homo sapiens
Procedure, shortened: as §1

[2] = Circulation kinetics of Cy7-labeled curcumin micelles in mice; format: in vivo, BALB/c mice
Procedure, shortened: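 Female mice received 9% (w/w) curcumin-loaded Cy7-labelled mPEG-b-p(HPMA-Bz) micelles i.v. (500 mg polymer/kg, 100–200 μL). EDTA blood was drawn submandibularly at 1 min (set as 100% dose), 10 min and 1 h, and by cardiac puncture at 4 and 24 h. Plasma was ACN-extracted (1:4) and assayed for curcumin by C18 RP-HPLC at 425/254 nm. Parameters came from two-compartmental analysis.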

[3] = cited from earlier work
Neuro2A cells = test: In vitro cytotoxicity, SRB total protein assay, Neuro2A; format: cell-based, murine
Procedure, shortened: as §1

[4] = system: cancer cells (Neuro2A, EGI-1, TFK-1, Mz-ChA-1); test: Association and uptake by flow cytometry and confocal microscopy; format: cell-based; settings: 20 μM, flow cytometry
Procedure, shortened: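 5 × 10^5 cells/well, grown 18 h. Medium replaced by nonsupplemented medium containing 20 μM test compound, free (0.4% DMSO final) or micelle-loaded, or Cy5-labelled micelles at 0.3 mg/mL. Incubated 1 or 4 h, rinsed twice with PBS, trypsinized, analysed by flow cytometry. Confocal imaging on coverslips after 0.5, 1 and 4 h at 37 °C, excitation 405/633 nm.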

Mz-ChA-1 cells = test: In vitro cytotoxicity, SRB total protein assay, Mz-ChA-1; format: cell-based, human
Procedure, shortened: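 Mz-ChA-1 cells in RPMI 1640 with 10% FBS, penicillin/streptomycin and 2 mM L-glutamine at 37 °C, 5% CO2. Seeded at 25 × 10^4 cells/well for slow growth, cultured 24 h. Then 24, 48 or 72 h with free test compound (DMSO, 0.4% v/v final) or micelle-encapsulated test compound in HBS, 0–200 μM; HBS-treated controls. PBS wash, SRB protein stain, absorbance 564 nm, viability versus control. IC50 by sigmoidal variable-slope curve fit.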

EGI-1 cells = test: In vitro cytotoxicity, SRB total protein assay, EGI-1; format: cell-based; settings: Homo sapiens
Procedure, shortened: as §1

[5] = Biodistribution of Cy7-labeled curcumin micelles in mice; format: in vivo, BALB/c mice; settings: 4 and 24 h post-administration, iv 50 mg curcumin/kg in micelles
[6] = read-out: IC50 after 48 and 72 h
[7] = female, BALB/c, mouse, plasma, iv, 7.8 mg/kg
[8] = iv, 50 mg curcumin/kg, two-compartmental

## COc1cc(/C=C/C(=O)CC(=O)/C=C/c2ccc(O)c(OC)c2)ccc1O [free curcumin, curcumin]
[1]; read-out: IC50 mean ± SD
  IC50: 21 ± 17 µM
[1]; read-out: IC50 range
  IC50: 1 to 100 µM
Sk-ChA-1 cells; 24 h
  IC50: 33.9 ± 1.3 µM
Sk-ChA-1 cells; 48 h
  IC50: 21.5 ± 0.4 µM
Sk-ChA-1 cells; 72 h
  IC50: 21.3 ± 0.4 µM
Sk-ChA-1 cells; [6]
  IC50: ~20 µM
TFK-1 cells; 24 h
  IC50: 27.7 ± 0.9 µM
TFK-1 cells; 48 h
  IC50: 20.1 ± 0.9 µM
TFK-1 cells; 72 h
  IC50: 17.5 ± 0.5 µM
TFK-1 cells; [6]
  IC50: ~20 µM
[2]; curcumin after iv curcumin-loaded micelles vs literature free curcumin
  t1/2α relative to that reported for free curcumin: ~5 times
[2]; [7]
  AUC(0-inf): 319 µg·h/mL
  clearance: 2.62 mL/min/kg
[2]; iv, 50 mg curcumin/kg as curcumin-loaded micelles
  initial phase t1/2α: 6.7 min
[2]; [8]
  V1: 0.086 L/kg
  V2: 0.344 L/kg
[2]; iv, 50 mg/kg curcumin in micelles
  loaded curcumin eliminated during the first hour: 90%
[3]; 50 mg/kg in mice, noncompartmental analysis, ref 63 (Gao et al.)
  AUC: 60.3 µg·h/mL
[3]; two studies
  normalized AUC: 1.2 (μg·h/mL)/(mg/kg)
Neuro2A cells; 24 h exposure
  IC50: 83.8 ± 13.5 µM
Neuro2A cells; Mus musculus, N2a, 24 h, 24 h exposure
  IC50: 84 µM
Neuro2A cells; Mus musculus, N2a, 48 h, 48 h exposure
  IC50: 15.6 ± 0.8 µM
Neuro2A cells; Mus musculus, N2a, 72 h, 72 h exposure
  IC50: 23.3 ± 1.2 µM
[4]
  time of incubation until intracellular detection: ≤ 1 h
Mz-ChA-1 cells; Homo sapiens, 24 h, Mz-ChA-1, 24 h exposure
  IC50: 48 µM
Mz-ChA-1 cells; Homo sapiens, 48 h, Mz-ChA-1, 48 h exposure
  IC50: 38.4 ± 1.4 µM
Mz-ChA-1 cells; Homo sapiens, 72 h, Mz-ChA-1, 72 h exposure
  IC50: 37.8 ± 1.1 µM
Mz-ChA-1 cells; Mz-ChA-1, 24 h exposure
  IC50: 47.6 ± 1.6 µM
EGI-1 cells; EGI-1, 24 h
  IC50: 21.7 ± 0.5 µM
EGI-1 cells; EGI-1, 48 h
  IC50: 18.2 ± 0.3 µM
EGI-1 cells; EGI-1, 72 h
  IC50: 19.1 ± 0.3 µM
EGI-1 cells; EGI-1, read-out: IC50 after 48 and 72 h
  IC50: ~20 µM
[5]
  curcumin concentration in the different organs: 0.2–3 μg/g tissue
